# Data from ChEMBL document CHEMBL4715886, “Microwave-assisted efficient synthesis of pyrazole-fibrate derivatives as stimulators of glucose uptake in skeletal muscle cells” (2021).
# Calls of active or inactive are those of the source. The rule behind the calls is not given here.
# Legend:
# [1] = molecular target: T1, Solute carrier family 2, facilitated glucose transporter member 4 (Rattus norvegicus) (UniProt P19357); assay: Induction of GLUT4 translocation in rat L6 cells harboring GLUT4-myc assessed as increase in surface level GLUT4myc at 10 uM after 16 hrs; format: cell-based
# T1 sequence (whole entry): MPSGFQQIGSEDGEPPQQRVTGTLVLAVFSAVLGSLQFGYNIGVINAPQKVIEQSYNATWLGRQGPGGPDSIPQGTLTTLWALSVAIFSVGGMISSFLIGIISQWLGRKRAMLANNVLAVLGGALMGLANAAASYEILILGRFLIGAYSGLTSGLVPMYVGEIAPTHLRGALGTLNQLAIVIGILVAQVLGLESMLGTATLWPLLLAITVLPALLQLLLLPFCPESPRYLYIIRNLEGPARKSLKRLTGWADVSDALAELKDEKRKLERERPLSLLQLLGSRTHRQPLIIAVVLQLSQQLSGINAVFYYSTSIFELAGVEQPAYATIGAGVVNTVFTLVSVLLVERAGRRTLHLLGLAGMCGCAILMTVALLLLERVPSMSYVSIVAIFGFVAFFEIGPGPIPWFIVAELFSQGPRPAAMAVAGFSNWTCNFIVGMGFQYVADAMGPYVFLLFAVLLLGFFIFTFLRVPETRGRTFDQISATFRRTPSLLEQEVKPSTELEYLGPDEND
# [2] = tested on: L6; assay: Induction of glucose uptake in rat L6 cells harboring GLUT4-myc assessed as glucose uptake at 10 uM relative to control; format: functional
# How it was run: (§1)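 L6-GLUT4myc rat skeletal muscle cells were exposed once to test compound at 10 µM. Glucose uptake was read and reported as fold increase and as percent stimulation over untreated control.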
# [3] = tested on: L6; assay: Induction of glucose uptake in rat L6 cells harboring GLUT4-myc assessed as fold change in glucose uptake at 10 uM; format: functional; how it was run: as §1
# [4] = tested on: L6; assay: Induction of glucose uptake in rat L6 cells harboring GLUT4-myc assessed as glucose uptake at 500 uM relative to control; format: functional
# How it was run: (§2)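 L6-GLUT4myc skeletal muscle cells were exposed to the reference agent at 500 µM. Glucose uptake was measured as fold increase and as percent stimulation relative to untreated control.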
# [5] = tested on: L6; assay: Induction of glucose uptake in rat L6 cells harboring GLUT4-myc assessed as fold change in glucose uptake at 500 uM; format: functional; how it was run: as §2
# [6] = molecular target: T1, Solute carrier family 2, facilitated glucose transporter member 4 (Rattus norvegicus); assay: Induction of GLUT4 translocation in rat L6 cells harboring GLUT4-myc assessed as fold change in increase of surface level GLUT4myc at 500 uM after 16 hrs; format: cell-based
# How it was run: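 L6-GLUT4myc myotubes were exposed for 16 h, and cell-surface GLUT4myc level was then measured. Experiments were done in triplicate and expressed as mean ± SE, with p relative to the unstimulated control.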
SMILES,Activity [2] [%],further results
CCOC(=O)C(C)(C)Oc1ccc(-c2nc3c(cnn3-c3ccccc3)c(=O)[nH]2)cc1,34.4,Activity [1]: Active; fold change (FC) [3]: 1.34
CCOC(=O)C(C)Oc1ccc(-c2nc3c(cnn3-c3ccc(F)cc3F)c(=O)[nH]2)cc1 (configuration not stated),-14.7,–
CN(C)C(=N)NC(=N)N [METFORMIN],–,Activity [4]: 48%; fold change (FC) [5]: 1.48; fold change (FC) [6]: 1.45
CCOC(=O)C(C)Oc1ccc(-c2nc3c(cnn3-c3ccccc3)c(=O)[nH]2)cc1 (configuration not stated),34,Activity [1]: Active; fold change (FC) [3]: 1.34
CCOC(=O)C(C)Oc1ccc(-c2nc3c(cnn3-c3ccc(OC)cc3)c(=O)[nH]2)cc1 (configuration not stated),34.4,Activity [1]: Active; fold change (FC) [3]: 1.34
CCOC(=O)C(C)(C)Oc1ccc(-c2nc3c(cnn3-c3ccc(F)cc3)c(=O)[nH]2)cc1,0.6,–
CCOC(=O)C(C)(C)Oc1ccc(-c2nc3c(cnn3-c3ccc(OC)cc3)c(=O)[nH]2)cc1,5,–
CCOC(=O)C(C)(C)Oc1ccc(-c2nc3c(cnn3-c3ccc(C)c(C)c3)c(=O)[nH]2)cc1,12.9,–
CCOC(=O)CCCOc1ccc(-c2nc3c(cnn3-c3ccc(C)c(C)c3)c(=O)[nH]2)cc1,54,Activity [1]: Active; fold change (FC) [3]: 1.54
CCOC(=O)CCCOc1ccc(-c2nc3c(cnn3-c3ccc(OC)cc3)c(=O)[nH]2)cc1,10.4,–
CCOC(=O)CCCOc1ccc(-c2nc3c(cnn3-c3ccccc3)c(=O)[nH]2)cc1,-8.3,–
CCOC(=O)COc1ccc(-c2nc3c(cnn3-c3ccc(F)cc3F)c(=O)[nH]2)cc1,-1.6,–
CCOC(=O)C(C)(C)Oc1ccc(-c2nc3c(cnn3-c3ccc(F)cc3F)c(=O)[nH]2)cc1,-12.8,–
CCOC(=O)CCCOc1ccc(-c2nc3c(cnn3-c3ccc(F)cc3)c(=O)[nH]2)cc1,6.4,–
CCOC(=O)C(C)Oc1ccc(-c2nc3c(cnn3-c3ccc(C)c(C)c3)c(=O)[nH]2)cc1 (configuration not stated),-17.2,–
CCOC(=O)CCCOc1ccc(-c2nc3c(cnn3-c3ccc(F)cc3F)c(=O)[nH]2)cc1,2.9,–
CCOC(=O)COc1ccc(-c2nc3c(cnn3-c3ccc(OC)cc3)c(=O)[nH]2)cc1,13.1,–
CCOC(=O)COc1ccc(-c2nc3c(cnn3-c3ccc(F)cc3)c(=O)[nH]2)cc1,23.7,–
CCOC(=O)C(C)Oc1ccc(-c2nc3c(cnn3-c3ccc(F)cc3)c(=O)[nH]2)cc1 (configuration not stated),0.6,–
CCOC(=O)COc1ccc(-c2nc3c(cnn3-c3ccccc3)c(=O)[nH]2)cc1,-8.6,–
CCOC(=O)COc1ccc(-c2nc3c(cnn3-c3ccc(C)c(C)c3)c(=O)[nH]2)cc1,-16.8,–
CCOC(=O)C(C)Oc1ccc(-c2nc3c(cnn3-c3ccc(F)cc3)c(=O)n2C)cc1 (configuration not stated),2.9,–
